Screening data (PubChem BioAssay)
Hits are enriched below; roughly 3.1% of the tested compounds scored in any of these assays.
RBBP9 inhibitor: human RBBP9 inhibitors, primary screen, biochemical, fluorescence polarization, FP-Rh probe, HTS; Serine hydrolase RBBP9 (Homo sapiens), O75884; recombinant RBBP9; inhibition, % at 7.94 µM; actives 0.2% (n = 220,000);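 active = inhibition above the campaign mean of all tested compounds plus 3 SD, cut at about 14% in these data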;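 note: plate controls were DMSO wells with RBBP9 for no effect and wells lacking RBBP9 protein for full effect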
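Measured by: FP readout at 525/598 nm; material: recombinant human RBBP9; also added: Serine-hydrolase probe FP-Rh, 375 nM pre-mixing; medium: Tris buffer pH 8.0, NaCl, Pluronic; replication: one well per compound; doses: one concentration, 7.94 µM nominal, 0.794% DMSO; timing: preincubation 30 min plus labeling 45 min at 25 °C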
PRMT1 FP inh: PRMT1 methyltransferase inhibitors, primary screen, biochemical, fluorescence polarization; Protein arginine N-methyltransferase 1 (Homo sapiens), Q99873; recombinant PRMT1, activity-based probe fluorescence polarization; inhibition, % at 2.79 µM; actives 1.3% (n = 370,000);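 active = inhibition above about 21% made by adding two undisclosed values, limit read from the data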
ABHD5-PLIN5 inh: ABHD5-PLIN5 interaction inhibitors, primary screen, cell lysate, split luciferase complementation, luminescence; Perilipin-5 (Homo sapiens) + 1-acylglycerol-3-phosphate O-acyltransferase ABHD5 (Homo …; Split G. princeps luciferase complementation, 4 h; inhibition, % at 4 µM; actives 0.78% (n = 360,000); AID 602281, 2012;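 active = inhibition above the mean inhibition across every tested compound plus 3 SD, cut at about 22% in these data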;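 note: 0% = DMSO only wells and the 100% control is not disclosed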
LEDGF integ inh: blockers of LEDGF/p75-dependent integrase strand transfer – biochemical, TR-FRET, high throughput, primary screen. HIV-1 integrase (with human LEDGF/p75). TR-FRET IN-LEDGF/p75 DNA integration, Eu/Cy5. inhibition, % at 3.7 µM. actives 0.64% (n = 370,000). AID 743269, 2014;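 active = inhibition above the screen-wide mean plus 3 SD, cut at about 13% in these data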;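 note: signal is the Cy5 over europium emission ratio at 671 and 618 nm; 0% = plate median of compound wells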
MBD2 inh: inhibitors of MBD2 binding to methylated DNA, primary screen, biochemical, TR-FRET, DNA-binding domain, human; Methyl-CpG-binding domain protein 2 (Homo sapiens), Q9UBB5; MBD2 binding to methylated oligonucleotide; inhibition, % at 4.4 µM; actives 0.31% (n = 370,000); in the data active = inhibition above about 13%
Target sequence (Q9UBB5 whole entry, looked up, the tested form may be a part): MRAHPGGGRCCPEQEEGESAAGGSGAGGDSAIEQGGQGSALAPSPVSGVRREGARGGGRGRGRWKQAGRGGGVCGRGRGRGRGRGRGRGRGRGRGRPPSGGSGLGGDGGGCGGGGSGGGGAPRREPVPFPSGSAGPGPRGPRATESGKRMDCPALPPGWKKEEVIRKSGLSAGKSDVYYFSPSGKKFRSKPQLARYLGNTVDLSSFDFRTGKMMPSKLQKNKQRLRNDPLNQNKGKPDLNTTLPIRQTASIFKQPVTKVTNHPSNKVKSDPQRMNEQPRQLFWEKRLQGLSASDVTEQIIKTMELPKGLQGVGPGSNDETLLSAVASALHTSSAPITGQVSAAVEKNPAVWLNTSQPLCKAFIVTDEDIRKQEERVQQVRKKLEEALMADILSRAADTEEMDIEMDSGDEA
UHRF1 MBD2 ctr: UHRF1 methylated DNA binding inhibitors, primary screen, counter-screen for MBD2 inhibitor project, biochemical, TR-FRET, human UHRF1, single concentration; UHRF1 binding to methylated oligo; actives 0.75% (n = 370,000); inhibition, % at 4.4 µM; in the data active = inhibition above about 21%;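 note: UHRF1 SRA domain binding a hemimethylated CpG hairpin DNA probe; 0% = median of test compound wells and 100% = reference inhibitor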
PRMT1 inh conf: PRMT1 methyltransferase inhibitors, confirmation, biochemical, fluorescence polarization, triplicate; shares compounds with PRMT1 FP inh; recombinant His-PRMT1, activity-based probe fluorescence polarization; inhibition, % at 2.79 µM; actives 42% (n = 3,300); AID 687036, 2013;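 active = mean inhibition across replicates above the hit cutoff derived for the earlier primary screen, cut at about 22% in these data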
An asterisk follows results filed as active; . = no result shown.

SMILES	RBBP9 inhibitor	PRMT1 FP inh	ABHD5-PLIN5 inh	LEDGF integ inh	MBD2 inh	UHRF1 MBD2 ctr	PRMT1 inh conf
COc1ccc(C=Cc2ccc3ccccc3n2)c(OC)c1	.	147.1*	-8.2	7.2	-17.8	-20.2	7.1
COc1ccc(C(=O)Cn2c(NCCO)nc3ccccc32)cc1OC	0.7	-5.2	0.8	-3.4	-1.3	2.8	.
O=C1CSC(=NC(=O)c2ccccc2)N1	2.0	77.6*	-17.8	0.7	0.0	0.9	14.6
CN1c2ccccc2Sc2cc(N)ccc21	.	28.6*	14.8	-3.4	3.3	-0.5	10.8
CN1CCN(C(=S)NC(=O)c2ccc(Br)cc2)CC1	-7.9	-2.3	8.9	6.1	0.9	3.5	.
Cc1cc(-c2n[nH]c(=S)n2/N=C/C(Cl)=C/c2ccccc2)n[nH]1	-6.0	25.9*	5.9	-1.5	-0.8	0.1	15.4
CCCC(C(=O)O)n1c(O)c(C=C2N=c3ccccc3=N2)sc1=S (stereo not drawn)	-1.1	26.3*	-6.1	-3.1	-0.8	-4.5	2.5
Cc1c(Cl)c(C(F)F)nn1CC(=O)NC1C(=O)N2C(C(=O)O)=C(CSc3nnnn3C)CSC12 (stereo not drawn)	-3.8	35.5*	12.1	1.1	-0.2	2.4	19.6
O=C1NCCCC2c3cc(O)c4ccccc4c3OC12N1CCCCC1 (stereo not drawn)	-4.3	15.2	.	12.6	-3.5	4.4	.
O=[N+]([O-])c1ccc(Sc2ncccn2)c([N+](=O)[O-])c1	1.2	1.7	-1.3	0.7	-2.5	-0.3	.
Cc1ccc(-c2cc(C(=O)Nc3ccccc3C)c3ccccc3n2)o1	-1.2	43.6*	13.7	1.1	-0.7	2.4	14.1
CC(C)CNc1cccc2c1S(=O)(=O)N[C@@H](C)CO2	.	-4.2	.	3.2	4.5	15.4	.
Cc1ccc(NC(=O)C2=NNC(=O)CC2)cc1S(=O)(=O)Nc1ccc(SC(F)F)cc1	.	27.1*	-18.0	-0.9	-6.7	-1.1	20.1
COC(=O)[C@]12C[C@H](CC(=O)NCc3ccc(C)o3)C(=O)N(Cc3ccco3)C1=C[C@H](C1CCCC1)O[C@@H]2C	.	5.1	.	-1.3	-3.0	2.1	.
O=C(Nc1nc(=O)c2ccccc2s1)c1ccc(Cl)cc1	-6.9	32.4*	-7.9	3.1	-7.6	-2.4	0.6
CCOC(=O)Cn1cc(CN2C(C(=O)OC)CN(C3CCCC3)CCS2(=O)=O)nn1 (stereo not drawn)	.	-0.9	.	4.4	10.3	14.6	.
COc1ccccc1NC(=O)CSC(N)=O	-12.8	81.0*	-7.8	-7.7	-1.0	-0.8	93.5*
COC(=O)[C@@]1(Sc2ccc(C)cc2)CC(=O)N(C(=O)c2ccccc2)[C@@H]1c1ccccc1	.	67.8*	2.9	-5.4	2.4	1.6	77.3*
CCc1noc(C)c1C(=O)OC(C)C(=O)Nc1cc([N+](=O)[O-])ccc1OC (stereo not drawn)	.	97.8*	1.6	4.2	-1.5	-0.4	-2.3
COc1ccc(NC(=O)CSc2nc3ccsc3c(=O)n2Cc2ccccn2)c(OC)c1	3.2	29.4*	-3.5	-3.4	-5.7	1.0	0.6
CCOC(=O)c1c(NC(=S)Nc2ccccc2)sc2c1CCN(CC)C2	1.1	27.5*	-3.3	1.7	5.2	-15.0	11.4
CN1C(=O)CC(N2CCC(c3nc4ccccc4[nH]3)CC2)C1=O (stereo not drawn)	0.4	-4.0	5.1	0.4	-2.1	-1.7	.
CCOC(=O)C1=Nc2cccc3c(O)ccc1c23	.	75.1*	.	1.6	-17.1	-19.3	80.2*
Cc1c(N)c(C(C)(C)C)cc(C(C)(C)C)c1[N+](=O)[O-]	-6.3	-3.3	-14.1	1.6	-3.7	-4.4	.
O=C(CSC1=NNC(c2ccccn2)S1)Nc1ccccc1 (stereo not drawn)	-5.7	66.2*	9.7	-3.6	-2.7	-6.1	45.5*
COc1ccc(CN2C(=O)c3ccnn3CC2(C)c2nnnn2-c2c(C)cccc2C)cc1 (stereo not drawn)	.	0.9	.	4.0	-6.0	-2.1	.
